The list is not random: actives were taken first. Their share in the collection is about 2.3%.
TRPC6 act = mouse TRPC6 channel activators, primary screen, cell-based, HEK293, membrane potential dye | Short transient receptor potential channel 6 (Mus musculus), Q61143 | HEK293-TRPC6 membrane potential dye fluorescence; hits give high values | B-score at 10 µM | 310,000 tested, 0.13% active | AID 2550, 2010;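 active means B-score of the integrated fluorescence ratio above library mean plus 3 SD, and starting fluorescence ratio within library mean plus 5 SD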;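 further: higher score means more depolarization so channel activation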
TRPC4 potent = positive allosteric modulators of TRPC4, primary screen, cell-based, mouse TRPC4beta, HEK293 mu-opioid, Fluo-4 calcium | DAMGO EC20, Fluo-4 Ca2+ flux; hits give high values | B-score at 10 µM | 310,000 tested, 0.42% active | AID 2227, 2009;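 active means B-score of calcium response area above 5 SD of library B-scores, with initial fluorescence ratio within 5 SD of library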;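 further: B-score of integrated fluorescence ratio over time as area under calcium response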
Target sequence (Q9QUQ5 whole entry, looked up): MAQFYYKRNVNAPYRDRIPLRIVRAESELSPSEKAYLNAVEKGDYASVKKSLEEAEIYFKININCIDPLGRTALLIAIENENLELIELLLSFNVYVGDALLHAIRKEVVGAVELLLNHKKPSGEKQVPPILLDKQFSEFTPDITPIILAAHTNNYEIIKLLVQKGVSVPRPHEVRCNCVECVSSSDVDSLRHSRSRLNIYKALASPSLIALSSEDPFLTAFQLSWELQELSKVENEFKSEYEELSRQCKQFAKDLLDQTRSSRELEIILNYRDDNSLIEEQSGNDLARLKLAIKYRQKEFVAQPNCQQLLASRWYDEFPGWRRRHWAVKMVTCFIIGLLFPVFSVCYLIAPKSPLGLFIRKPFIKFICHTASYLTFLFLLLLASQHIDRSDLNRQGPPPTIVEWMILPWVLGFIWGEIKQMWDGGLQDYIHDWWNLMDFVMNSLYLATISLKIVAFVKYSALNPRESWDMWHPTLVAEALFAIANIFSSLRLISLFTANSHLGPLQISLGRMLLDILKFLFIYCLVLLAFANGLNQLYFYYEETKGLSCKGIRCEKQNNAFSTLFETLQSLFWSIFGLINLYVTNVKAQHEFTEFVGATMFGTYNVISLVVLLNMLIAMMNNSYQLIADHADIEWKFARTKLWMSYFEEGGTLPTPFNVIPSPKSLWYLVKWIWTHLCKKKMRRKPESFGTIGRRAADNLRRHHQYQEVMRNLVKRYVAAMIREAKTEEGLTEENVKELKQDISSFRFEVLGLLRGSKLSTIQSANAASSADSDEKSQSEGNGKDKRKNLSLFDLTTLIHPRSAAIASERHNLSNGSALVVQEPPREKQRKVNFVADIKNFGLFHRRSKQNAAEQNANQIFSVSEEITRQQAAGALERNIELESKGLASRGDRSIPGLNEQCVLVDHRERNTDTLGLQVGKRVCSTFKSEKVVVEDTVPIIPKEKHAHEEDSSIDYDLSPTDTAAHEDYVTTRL
TRPC6 inh = mouse TRPC6 channel inhibitors, primary screen, cell-based, HEK293, membrane potential dye; Short transient receptor potential channel 6 (Mus musculus), Q61143; ACh-evoked depolarization; hits give low values; B-score at 10 µM; 310,000 tested, 1.1% active; AID 2553, 2010;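 active means B-score under library mean minus 3 SD, initial fluorescence not abnormally high, positive integrated signal ratio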;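 further: B-score derived from integrated fluorescence ratio over the kinetic read; more negative B-score means stronger inhibition of depolarization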
TRPC4 act = activators of mouse TRPC4 channel, primary screen, Fluo4 calcium, HEK293 TRPC4beta/mu-opioid cells; Fluo4 calcium fluorescence; hits give high values; B-score at 10 µM; 310,000 tested, 0.49% active; AID 2237, 2010;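 active means B-score above 5 SD of library B-scores, and initial fluorescence ratio not above library mean plus 5 SD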;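 further: positive B-score marks a calcium rise read as TRPC4 activation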
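Material: TRPC4beta and mu-opioid receptor HEK293 stable cells | Incubation: 45 min room-temperature Fluo4 loading, 110 s read | Detection: Kinetic Fluo4 calcium fluorescence | Measure: Integrated baseline-normalised fluorescence ratio, converted to per-well B score | Benchmarks: Low control buffer alone, high control maximal DAMGO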
TRPC4 inh = inhibitors of mouse TRPC4 channel, primary screen, Fluo4 calcium, HEK293 TRPC4beta/mu-opioid cells. 300,000 tested, 0.39% active. Short transient receptor potential channel 4 (Mus musculus), Q9QUQ5. DAMGO-evoked Fluo4 calcium flux; hits give low values. B-score at 10 µM;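 active means B-score over 3 SD under the library average, no early fluorescence shift, positive overall ratio signal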
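Assay system: HEK293 cells with stable TRPC4beta plus mu-opioid receptor expression; Probe or stimulus: DAMGO in two steps, submaximal then maximal; Dosing: single-point compound dosing; Measured by: Fluo4 calcium-dye fluorescence, kinetic read; Read-out basis: B score from integrated Fluo4 fluorescence ratio.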
Numbers without * were called inactive.

How did CCCCc1nnc(NC(=O)CSc2nc(O)c(Cc3ccccc3)c(=O)[nH]2)s1 do in these assays?
TRPC6 act: inactive; TRPC4 potent: inactive; TRPC6 inh: inactive; TRPC4 act: inactive; TRPC4 inh: inactive

Results for CCOC(=O)c1ccc(NC(=S)N2CCSC2c2ccc(Cl)cc2)cc1 (configuration not stated) ?
TRPC6 act: inactive; TRPC4 potent: 20*; TRPC6 inh: inactive; TRPC4 act: inactive; TRPC4 inh: inactive

What do the screens show for `O=C(Nc1ncc(Cc2ccc(SC(F)F)cc2)s1)c1ccc(OC(F)F)cc1`?
TRPC6 act: inactive; TRPC4 potent: inactive; TRPC6 inh: inactive; TRPC4 act: inactive; TRPC4 inh: inactive

What do the screens show for `NC(=O)C(c1ccc(Cl)cc1Cl)c1ncc(C(F)(F)F)cc1Cl` (configuration not stated)?
TRPC6 act: inactive; TRPC4 potent: 14*; TRPC6 inh: inactive; TRPC4 act: inactive; TRPC4 inh: inactive

What do the screens show for `Cc1cc(C)c2cc3c(N)c(C(=O)N4CCOCC4)sc3nc2c1`?
TRPC6 act: inactive; TRPC4 potent: inactive; TRPC6 inh: inactive; TRPC4 act: inactive; TRPC4 inh: inactive

How did CCOC(=O)c1nc(-c2ccccc2)oc1N1CCOCC1 do in these assays?
TRPC6 act: inactive; TRPC4 potent: inactive; TRPC6 inh: inactive; TRPC4 act: inactive; TRPC4 inh: inactive

What do the screens show for `CN(CC(=O)Nc1sc2c(c1C#N)CCCCC2)Cc1nc2ccccc2c(=O)[nH]1`?
TRPC6 act: inactive; TRPC4 potent: 16*; TRPC6 inh: inactive; TRPC4 act: inactive; TRPC4 inh: inactive

Results for COc1ccc(OCCN(C)Cc2c(O)ccc3ccccc23)cc1 ?
TRPC6 act: inactive; TRPC4 potent: 18*; TRPC6 inh: inactive; TRPC4 act: inactive; TRPC4 inh: inactive

Results for CCN1CCN(c2ccc(S(=O)(=O)N3CCOCC3)cc2NC(=O)c2cc(Cl)nc3ccccc23)CC1 ?
TRPC6 act: inactive; TRPC4 potent: inactive; TRPC6 inh: inactive; TRPC4 act: 47*; TRPC4 inh: inactive

How did CC(=O)NCCC(=O)Nc1cc(S(=O)(=O)N2CCOCC2)ccc1Oc1ccccc1 do in these assays?
TRPC6 act: inactive; TRPC4 potent: inactive; TRPC6 inh: inactive; TRPC4 act: inactive; TRPC4 inh: inactive

What do the screens show for `CNC(=O)c1cc2cc(OC)ccc2oc1=O`?
TRPC6 act: inactive; TRPC4 potent: inactive; TRPC6 inh: inactive; TRPC4 act: inactive; TRPC4 inh: inactive

How did O=C(CN1C(=O)C2CCCCC2C1=O)N1CCN(c2ncccn2)CC1 (configuration not stated) do in these assays?
TRPC6 act: inactive; TRPC4 potent: inactive; TRPC6 inh: inactive; TRPC4 act: inactive; TRPC4 inh: inactive

How did COc1cccc(CNC(=O)CCC2CCCN(Cc3cc(Cl)ccc3O)C2)c1 (configuration not stated) do in these assays?
TRPC6 act: inactive; TRPC4 potent: inactive; TRPC6 inh: inactive; TRPC4 act: inactive; TRPC4 inh: -7*

How did N/C(=N\OC(=O)CSc1ccccc1)c1ccccn1 do in these assays?
TRPC6 act: inactive; TRPC4 potent: inactive; TRPC6 inh: inactive; TRPC4 act: inactive; TRPC4 inh: inactive

How did Cc1ccccc1OCCNc1cc(N2CCNCC2)ccc1[N+](=O)[O-] do in these assays?
TRPC6 act: inactive; TRPC4 potent: 14*; TRPC6 inh: -7.94*; TRPC4 act: inactive; TRPC4 inh: inactive

Results for O=C(c1ccc2c(c1)OCO2)C1CCCN(Cc2ccccc2OC(F)F)C1 (configuration not stated) ?
TRPC6 act: inactive; TRPC4 potent: inactive; TRPC6 inh: inactive; TRPC4 act: inactive; TRPC4 inh: -7*

How did c1ccc(Nc2nc(N3CCNCC3)nc(N3CCOCC3)n2)cc1 do in these assays?
TRPC6 act: inactive; TRPC4 potent: inactive; TRPC6 inh: inactive; TRPC4 act: 65*; TRPC4 inh: inactive

What do the screens show for `CCC1CN(C(=O)NCc2ccc(F)cc2)c2cc(C)ccc2O1` (configuration not stated)?
TRPC6 act: inactive; TRPC4 potent: inactive; TRPC6 inh: inactive; TRPC4 act: inactive; TRPC4 inh: inactive

Results for COc1ccc(C2=NN(C(=O)c3ccco3)C(c3ccco3)C2)cc1OC (configuration not stated) ?
TRPC6 act: inactive; TRPC4 potent: inactive; TRPC6 inh: inactive; TRPC4 act: inactive; TRPC4 inh: inactive

How did CCc1c(C)c(C#N)c2nc3ccccc3n2c1Cl do in these assays?
TRPC6 act: inactive; TRPC4 potent: inactive; TRPC6 inh: inactive; TRPC4 act: inactive; TRPC4 inh: inactive

Results for CSc1ccc(S(=O)(=O)NCC(=O)OCC(=O)N(C)Cc2ccccc2)cc1[N+](=O)[O-] ?
TRPC6 act: inactive; TRPC4 potent: 17*; TRPC6 inh: inactive; TRPC4 act: inactive; TRPC4 inh: inactive

What do the screens show for `CCOP(=O)(OCC)c1nc(-c2cccc3ccccc23)oc1NCc1ccc(OC)cc1`?
TRPC6 act: inactive; TRPC4 potent: 13*; TRPC6 inh: inactive; TRPC4 act: inactive; TRPC4 inh: inactive

What do the screens show for `CCn1c2ccccc2c2nnc(SCCN3CCCCC3)nc21`?
TRPC6 act: inactive; TRPC4 potent: inactive; TRPC6 inh: inactive; TRPC4 act: inactive; TRPC4 inh: inactive

How did Cc1cc(C)c2c(c1)/C(=N\N=c1\sc3ccccc3n1C)C(=O)N2 do in these assays?
TRPC6 act: inactive; TRPC4 potent: inactive; TRPC6 inh: inactive; TRPC4 act: inactive; TRPC4 inh: inactive

Results for Cc1ccc(NC(=O)CNCc2cccs2)cc1Br ?
TRPC6 act: inactive; TRPC4 potent: inactive; TRPC6 inh: inactive; TRPC4 act: inactive; TRPC4 inh: inactive

How did CCOC(=O)C1=C(C)NC(=O)CC1c1cc2c(cc1[N+](=O)[O-])OCO2 (configuration not stated) do in these assays?
TRPC6 act: inactive; TRPC4 potent: inactive; TRPC6 inh: inactive; TRPC4 act: inactive; TRPC4 inh: -7*

What do the screens show for `Cc1cc(=O)oc2c3c4c(cc12)OCCN4CCC3`?
TRPC6 act: inactive; TRPC4 potent: inactive; TRPC6 inh: inactive; TRPC4 act: inactive; TRPC4 inh: inactive

From PubChem BioAssay
